Data on 18 molecules can be found in ChEMBL document CHEMBL1158555, “Structure-activity relationships of bioisosteric replacement of the carboxylic acid in novel androgen receptor pure antagonists” (Bioorg Med Chem, 2010).

Series [1] addresses T1, Androgen receptor (Homo sapiens) (UniProt P10275).
T1 sequence (whole entry): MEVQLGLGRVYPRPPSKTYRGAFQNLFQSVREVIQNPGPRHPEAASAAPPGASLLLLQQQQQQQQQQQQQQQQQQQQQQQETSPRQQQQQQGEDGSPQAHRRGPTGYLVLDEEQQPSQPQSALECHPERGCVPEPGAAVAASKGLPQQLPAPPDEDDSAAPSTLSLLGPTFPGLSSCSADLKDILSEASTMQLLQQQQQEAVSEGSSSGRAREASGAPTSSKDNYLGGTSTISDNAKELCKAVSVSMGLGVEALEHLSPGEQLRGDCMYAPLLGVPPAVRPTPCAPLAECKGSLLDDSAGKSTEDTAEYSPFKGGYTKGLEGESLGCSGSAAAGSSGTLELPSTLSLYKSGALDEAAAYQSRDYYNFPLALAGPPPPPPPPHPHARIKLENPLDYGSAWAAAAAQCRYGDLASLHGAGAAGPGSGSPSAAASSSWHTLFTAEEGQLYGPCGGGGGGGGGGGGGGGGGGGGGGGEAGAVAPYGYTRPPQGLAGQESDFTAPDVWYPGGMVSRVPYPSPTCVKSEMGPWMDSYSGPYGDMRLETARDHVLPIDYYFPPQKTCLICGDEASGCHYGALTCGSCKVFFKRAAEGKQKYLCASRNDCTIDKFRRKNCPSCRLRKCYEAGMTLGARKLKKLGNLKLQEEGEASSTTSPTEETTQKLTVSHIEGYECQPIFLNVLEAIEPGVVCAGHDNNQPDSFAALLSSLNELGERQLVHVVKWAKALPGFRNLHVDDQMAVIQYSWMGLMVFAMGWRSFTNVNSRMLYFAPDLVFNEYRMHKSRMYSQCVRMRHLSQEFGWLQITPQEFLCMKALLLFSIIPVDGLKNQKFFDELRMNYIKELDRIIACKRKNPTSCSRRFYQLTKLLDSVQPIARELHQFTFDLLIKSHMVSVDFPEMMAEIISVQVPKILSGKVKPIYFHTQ
As to conditions: HeLa.

The target in series [2] is T1, Androgen receptor (Homo sapiens). Particulars: HeLa. This is another data set of the same source.
Series [3] has the same target. As to the kind of experiment: Agonist activity at AR in human LNCAP cells assessed as effect on cell proliferation after 6 days. Format: functional, cell-based. The method, boiled down:
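LNCaP cells were pre-starved and plated in phenol red-free RPMI 1640 with 5% DCC-FBS. After overnight attachment, test compound was added without R1881 for 6 days. Proliferation was read by MTS (CellTiter 96 AQueous One). Agonism was scored +/− from the growth dose-response curve.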

The next series deals with T2, Androgen receptor (Homo sapiens, UniProt P10275).
T2 sequence (P10275 whole entry): T1 sequence (whole entry)
As to the kind of experiment: Displacement of [3H]mibolerone from human AR expressed in CHO-K1 cells after 2 hrs by scintillation counting. Format: cell-based. A general note: Loss of bound radioactivity is the signal in a displacement assay; it reports binding, not function.

The test system of the next series is LNCaP. In words: Antitumor activity against human LNCAP cells xenografted in po dosed SCID mouse assessed as inhibition of tumor growth administered once daily in seven cycles of 5 days on and 2 days off schedule. It is filed as functional, organism-based. The method, boiled down:
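LNCaP cells (2×10^6) were injected subcutaneously into 6-week-old male SCID mice. At tumour size 90–400 mm³, mice were randomised and dosed orally in 5% gum arabic at 10 mL/kg body weight. Dosing ran as seven cycles of 5 days on, 2 days off, with n = 6 per group.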
For orientation: In xenograft studies the graft and the host belong to different species.

The nature of series [4]: Metabolic stability in human liver microsomes assessed as compound remaining at […] after 15 mins by LC-MS/MS analysis. It is filed as ADME, Microsome. As to conditions: read-out: Stability.
The species named for a further series is Mus musculus. As to the kind of experiment: Antiandrogenic activity in castrated mouse assessed as reduction in testosterone-induced wet weight gain of seminal vesicle. Format: functional.

SMILES strings stand for the structures. Active and inactive are the calls of the source. The calls are words filed in the database; no cut-off is given here.

`CC1(C)C(=O)N(c2ccc(C#N)c(C(F)(F)F)c2)C(=S)N1CCCC(N)=O`: the EC5 was 3.6 µM in series [1] and greater than 10 µM in series [2]. Further, the result in series [3] was inactive. Further, on Androgen receptor, the half-inhibitory concentration (IC50) is 480 nM.
With `CC1(C)C(=O)N(c2ccc(C#N)c(C(F)(F)F)c2)C(=S)N1CCCCS(N)(=O)=O`, the EC5 in series [1] and in series [2] was greater than 10 µM throughout. Further, the outcome in series [3] was inactive. This molecule displayed an IC50 at Androgen receptor greater than 1000 nM.
For the molecule `CC1(C)C(=O)N(c2ccc(C#N)c(Cl)c2)C(=S)N1CCCS(N)(=O)=O`, the inhibition entry in the series with LNCaP is “Dose-dependent effect”. For the same molecule, in series [4], the remaining is 100%. Also, in series [3], the outcome was inactive. Moreover, the ED50 in the series listed under Mus musculus came out at 10 mg/kg. The half-inhibitory concentration (IC50) at Androgen receptor came out at 440 nM.
Regarding `CC1(C)C(=O)N(c2ccc(C#N)c(C(F)(F)F)c2)C(=S)N1CCCC(=O)O`, the EC5 in series [1] and in series [2] was greater than 10 µM each time. Moreover, the remaining in series [4] was 97%. For the same molecule, in series [3], the outcome was inactive. At Androgen receptor, the IC50 was 3900 nM.
As to `CC1(C)C(=O)N(c2ccc(C#N)c(C(F)(F)F)c2)C(=S)N1CCCS(N)(=O)=O`, the EC5 in series [1] and in series [2] was greater than 10 µM throughout. Besides, the remaining in series [4] came to 95%. Besides, the result in series [3] was inactive. The half-maximal inhibitory concentration (IC50) on Androgen receptor is 400 nM.
Turning to `CC1(C)C(=O)N(c2ccc(C#N)cc2)C(=S)N1CCCS(N)(=O)=O`, the remaining in series [4] amounted to 92%. In series [2], this molecule displayed an EC5 greater than 10 µM. The molecule also returned an IC50 on Androgen receptor greater than 5000 nM.
Turning to `CC1(C)C(=O)N(c2ccc(C#N)c(C(F)(F)F)c2)C(=S)N1CCCNC(N)=O`, the EC5 in series [1] stood at 0.65 µM; in series [2], 0.35 µM. In series [3], the result was inactive. At Androgen receptor, this molecule registered an IC50 of 800 nM.
As to `CC1(C)C(=O)N(c2ccc(C#N)c(C(F)(F)F)c2)C(=S)N1CCCS(=O)(=O)O`, the EC5 in series [1] is greater than 10 µM. In addition, the outcome in series [3] was Active. The same molecule showed an IC50 on Androgen receptor greater than 1000 nM.
Taken in the same sequence, the figures for `CC1(C)C(=O)N(c2ccc(C#N)c(C(F)(F)F)c2)C(=S)N1CCCc1nnn[nH]1` were greater than 10 µM, “inactive” and greater than 1000 nM.
Regarding `CNS(=O)(=O)CCCN1C(=S)N(c2ccc(C#N)c(C(F)(F)F)c2)C(=O)C1(C)C`, the EC5 was greater than 10 µM in series [1] and 1.4 µM in series [2]. In series [3], the result was inactive. The molecule further returned an IC50 on Androgen receptor of 170 nM.
In the case of `COc1cc(N2C(=O)C(C)(C)N(CCCS(N)(=O)=O)C2=S)ccc1C#N`, the remaining in series [4] is 100%. Besides, the EC5 in series [2] was greater than 10 µM. For the same molecule, the outcome in series [3] was Active. The half-maximal inhibitory concentration (IC50) on Androgen receptor is 1900 nM.
As for `CN(C)S(=O)(=O)CCCN1C(=S)N(c2ccc(C#N)c(C(F)(F)F)c2)C(=O)C1(C)C`, the EC5 in series [1] came out at 0.11 µM. For the same molecule, in series [3], the result was Active. For the same molecule, the half-maximal inhibitory concentration (IC50) at Androgen receptor is 80 nM.
On to `Cc1cc(N2C(=O)C(C)(C)N(CCCS(N)(=O)=O)C2=S)ccc1C#N`, for which the remaining in series [4] was 94%. This molecule gave an EC5 in series [2] greater than 10 µM. Further, the outcome in series [3] was inactive. This molecule also yielded a concentration for half-maximal inhibition (IC50) at Androgen receptor greater than 1000 nM.
For the molecule `Cc1c(N2C(=O)C(C)(C)N(CCCS(N)(=O)=O)C2=S)ccc(C#N)c1C(F)(F)F`, the remaining in series [4] is 89%. For the same molecule, the EC5 in series [2] amounted to 2 µM. Further, the outcome in series [3] was Active. Also, the concentration for half-maximal inhibition (IC50) at Androgen receptor turned out to be 260 nM.
With `CC1(C)C(=O)N(c2ccc(C#N)c(C(F)(F)F)c2)C(=S)N1CCS(N)(=O)=O`, the EC5 in series [1] was greater than 10 µM; in series [2] it was 7.2 µM. The outcome in series [3] was inactive. The 50% inhibitory concentration (IC50) at Androgen receptor was found to be 770 nM.
Taken in the same sequence, the figures for `CC1(C)C(=O)N(c2ccc(C#N)c(C(F)(F)F)c2)C(=S)N1CCCNS(N)(=O)=O` were greater than 10 µM, greater than 10 µM, “inactive” and greater than 1000 nM.
`Cc1cc(C#N)c(C(F)(F)F)cc1N1C(=O)C(C)(C)N(CCCS(N)(=O)=O)C1=S`: in series [4], the remaining came to 91%. Besides, the EC5 in series [2] was greater than 10 µM. At Androgen receptor, the IC50 was greater than 5000 nM.
As for `CN1C(=S)N(c2ccc(C#N)c(C(F)(F)F)c2)C(=O)C1(C)C`, the EC5 in series [1] was less than 0.001 µM; in series [2], 8e-05 µM. The outcome in series [3] was Active. This molecule had a half-inhibitory concentration (IC50) on Androgen receptor of 15 nM.

In general, IC50 refers to the concentration needed to halve the response being measured. A low value points to greater potency. What is called ED50 is the midpoint of the dose-response relation.
